≈ marks a conversion by molar mass, not a printed value.
Experiments:
Assay type in all cases: functional
Haemophilus influenzae [1] = assay: Antibacterial activity against Haemophilus influenzae 49247 by broth microdilution method
Method in brief: (§1)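 In vitro activity was read as the minimum inhibitory concentration (MIC) by broth microdilution and reported in μg/mL. The S. pneumoniae panel included erythromycin-resistant strains carrying mef or erm genes. Telithromycin and clarithromycin were run as comparators in every assay.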

Streptococcus pneumoniae [2] = assay: Antibacterial activity against erythromycin-resistant Streptococcus pneumoniae mef 5654 by broth microdilution method
[3] = system: Staphylococcus epidermidis; assay: Antibacterial activity against Staphylococcus epidermidis f50654 by broth microdilution method; method in brief: as §1
Staphylococcus aureus [4] = assay: Antibacterial activity against Staphylococcus aureus 33591 by broth microdilution method; method in brief: as §1
Streptococcus pneumoniae [5] = assay: Antibacterial activity against erythromycin-resistant Streptococcus pneumoniae erm 6849 by broth microdilution method
Streptococcus pneumoniae [6] = assay: Antibacterial activity against Streptococcus pneumoniae 49619 by broth microdilution method; method in brief: as §1
Streptococcus pyogenes = assay: Antibacterial activity against Streptococcus pyogenes 8668 by broth microdilution method; method in brief: as §1
Streptococcus pneumoniae [7] = assay: Antibacterial activity against Streptococcus pneumoniae 297-749 by broth microdilution method; method in brief: as §1
[8] = system: Staphylococcus epidermidis; assay: Antibacterial activity against Staphylococcus epidermidis 14990 by broth microdilution method; method in brief: as §1
Enterococcus faecalis [9] = assay: Antibacterial activity against Enterococcus faecalis 29212 by broth microdilution method; method in brief: as §1
Enterococcus faecalis [10] = assay: Antibacterial activity against Enterococcus faecalis bc11148-2 by broth microdilution method; method in brief: as §1
Staphylococcus aureus [11] = assay: Antibacterial activity against Staphylococcus aureus 29213 by broth microdilution method; conditions: ATCC29213; method in brief: as §1
Streptococcus pneumoniae [12] = assay: Antibacterial activity against Streptococcus pneumoniae 280-962 by broth microdilution method; method in brief: as §1
Haemophilus influenzae [13] = assay: Antibacterial activity against Haemophilus influenzae 2762 by broth microdilution method; method in brief: as §1
Streptococcus pneumoniae [14] = assay: Antibacterial activity against erythromycin-resistant Streptococcus pneumoniae mef S 3427 by broth microdilution method

| Compound | MIC (Haemophilus influenzae [1]) [µg/mL] | MIC (Streptococcus pneumoniae [2]) [µg/mL] | MIC [3] [µg/mL] | MIC (Staphylococcus aureus [4]) [µg/mL] | MIC (Streptococcus pneumoniae [5]) [µg/mL] | MIC (Streptococcus pneumoniae [6]) [µg/mL] | MIC (Streptococcus pyogenes) [µg/mL] | MIC (Streptococcus pneumoniae [7]) [µg/mL] | MIC [8] [µg/mL] | MIC (Enterococcus faecalis [9]) [µg/mL] | MIC (Enterococcus faecalis [10]) [µg/mL] | MIC (Staphylococcus aureus [11]) [µg/mL] | MIC (Streptococcus pneumoniae [12]) [µg/mL] | MIC (Haemophilus influenzae [13]) [µg/mL] | MIC (Streptococcus pneumoniae [14]) [µg/mL] |
| --- | --- | --- | --- | --- | --- | --- | --- | --- | --- | --- | --- | --- | --- | --- | --- |
| CC[C@H]1OC(=O)[C@H](C)C(=O)[C@H](C)[C@@H](O[C@@H]2O[C@H](C)C[C@H](N(C)C)[C@H]2O)[C@](C)(OC)C[C@@H](C)C(=O)[C@H](C)[C@@H]2[C@@H]1OC(=O)N2CCCCn1cnc2cccnc21 | 3.13 (≈ 4.05 µM) | 0.78 (≈ 1.01 µM) | 0.4 (≈ 0.518 µM) | > 50 | 0.78 (≈ 1.01 µM) | ≤ 0.05 | ≤ 0.05 | ≤ 0.05 | 0.2 (≈ 0.259 µM) | ≤ 0.05 | 50 (≈ 64.8 µM) | 0.2 (≈ 0.259 µM) | ≤ 0.05 | – | – |
| CC[C@H]1OC(=O)[C@H](C)C(=O)[C@H](C)[C@@H](O[C@@H]2O[C@H](C)C[C@H](N(C)C)[C@H]2O)[C@](C)(OC)C[C@@H](C)C(=O)[C@H](C)[C@@H]2[C@@H]1OC(=O)N2CCCCn1ccc2ncccc21 | 1.56 (≈ 2.02 µM) | 0.2 (≈ 0.259 µM) | 0.4 (≈ 0.519 µM) | > 50 | 0.2 (≈ 0.259 µM) | ≤ 0.05 | ≤ 0.05 | ≤ 0.05 | 0.4 (≈ 0.519 µM) | 0.1 (≈ 0.13 µM) | 6.25 (≈ 8.11 µM) | 0.2 (≈ 0.259 µM) | ≤ 0.05 | 0.78 (≈ 1.01 µM) | – |
| CC[C@H]1OC(=O)[C@H](C)C(=O)[C@H](C)[C@@H](O[C@@H]2O[C@H](C)C[C@H](N(C)C)[C@H]2O)[C@](C)(OC)C[C@@H](C)C(=O)[C@H](C)[C@@H]2[C@@H]1OC(=O)N2CCCCn1cnc2ncccc21 | 3.13 (≈ 4.05 µM) | 3.13 (≈ 4.05 µM) | 0.4 (≈ 0.518 µM) | > 50 | 0.78 (≈ 1.01 µM) | ≤ 0.05 | ≤ 0.05 | ≤ 0.05 | 0.4 (≈ 0.518 µM) | 0.1 (≈ 0.13 µM) | > 50 | 0.4 (≈ 0.518 µM) | ≤ 0.05 | – | 0.4 (≈ 0.518 µM) |
| CC[C@H]1OC(=O)[C@H](C)C(=O)[C@H](C)[C@@H](O[C@@H]2O[C@H](C)C[C@H](N(C)C)[C@H]2O)[C@](C)(OC)C[C@@H](C)C(=O)[C@H](C)[C@@H]2[C@@H]1OC(=O)N2CCCCn1ccc2ccccc21 | 6.25 (≈ 8.12 µM) | 0.2 (≈ 0.26 µM) | 0.4 (≈ 0.519 µM) | > 50 | 6.25 (≈ 8.12 µM) | ≤ 0.05 | ≤ 0.05 | ≤ 0.05 | 0.2 (≈ 0.26 µM) | 0.1 (≈ 0.13 µM) | > 50 | 0.4 (≈ 0.519 µM) | ≤ 0.05 | – | – |
| CC[C@H]1OC(=O)[C@H](C)C(=O)[C@H](C)[C@@H](O[C@@H]2O[C@H](C)C[C@H](N(C)C)[C@H]2O)[C@](C)(OC)C[C@@H](C)C(=O)[C@H](C)[C@@H]2[C@@H]1OC(=O)N2CCCCc1ccc2ccccc2n1 | 3.13 (≈ 4 µM) | 0.2 (≈ 0.256 µM) | 0.2 (≈ 0.256 µM) | > 50 | 25 (≈ 32 µM) | ≤ 0.05 | ≤ 0.05 | ≤ 0.05 | 0.2 (≈ 0.256 µM) | ≤ 0.05 | 3.13 (≈ 4 µM) | 0.4 (≈ 0.512 µM) | ≤ 0.05 | – | – |
| CC[C@H]1OC(=O)[C@H](C)C(=O)[C@H](C)[C@@H](O[C@@H]2O[C@H](C)C[C@H](N(C)C)[C@H]2O)[C@](C)(OC)C[C@@H](C)C(=O)[C@H](C)[C@@H]2[C@@H]1OC(=O)N2CCCCc1ccc(-c2cncnc2)s1 | 12.5 (≈ 15.3 µM) | 0.4 (≈ 0.491 µM) | 0.2 (≈ 0.245 µM) | > 50 | > 50 | ≤ 0.05 | ≤ 0.05 | ≤ 0.05 | 0.2 (≈ 0.245 µM) | ≤ 0.05 | > 50 | 0.2 (≈ 0.245 µM) | ≤ 0.05 | 3.13 (≈ 3.84 µM) | – |
| CC[C@H]1OC(=O)[C@H](C)C(=O)[C@H](C)[C@@H](O[C@@H]2O[C@H](C)C[C@H](N(C)C)[C@H]2O)[C@](C)(OC)C[C@@H](C)C(=O)[C@H](C)[C@@H]2[C@@H]1OC(=O)N2CCCCn1ccc2c(N)cccc21 | 3.13 (≈ 3.99 µM) | 0.78 (≈ 0.994 µM) | 0.78 (≈ 0.994 µM) | > 50 | 25 (≈ 31.8 µM) | 0.1 (≈ 0.127 µM) | ≤ 0.05 | ≤ 0.05 | 0.4 (≈ 0.51 µM) | ≤ 0.05 | 6.25 (≈ 7.96 µM) | 0.2 (≈ 0.255 µM) | ≤ 0.05 | 1.56 (≈ 1.99 µM) | – |
